# Test results taken from PubChem BioAssay.
# Active and inactive are the calls of the source. Rule as the data show it, unless noted: active = inhibition above about 30%; inactive = the rest.
# Key:
# [1] = SK-BR-3 cell growth inhibitors, pilot screen, 24 h, human (AID 572;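 active = viability at or below 10% of carrier control in both of two separate runs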;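 also: compound exposure lasted between 18 and 24 h rather than exactly 24 h; 100% = carrier-treated control wells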); conditions: SK-BR-3 viability, CellTiter-Glo luminescence, at 10 µM, stronger effect = lower value
# [2] = HUVEC growth inhibition – cell-based, human, primary screen (AID 575;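 active = viability at or below 30% in both replicate assays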;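 also: 100% = median of untreated cell wells with 0.1% DMSO on each plate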); conditions: HUVEC proliferation, CellTiter-Glo luminescence, 72 h; at 10 µM; stronger effect = lower value
# How it was run: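 material = primary HUVEC, no more than 12 passages | input = 1250 cells per well | controls = vehicle and MePR control wells | measured by = CTG luminescence | times = 72 h compound incubation | format = collagen-coated 384-well format | read-out = % viability vs DMSO wells | doses = single 10 µM dose, 0.1% DMSO, from 5x medium stock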
# [3] = growth inhibitors of H69AR lung tumor, primary screen, human, duplicate replicates (AID 580;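 active = viability at or under a set limit in both replicates, limit being median viability minus 3 SD, cut at about 48% in these data, passing the limit was not always enough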;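 also: 100% = mean luminescence of untreated wells and 0% = no signal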); conditions: H69AR lung tumor cells viability, ATP luminescence, 72 h; at 10 µM; stronger effect = lower value
# [4] = reversal of MRP1-mediated doxorubicin resistance, pilot screen, H69AR cells, doxorubicin co-treatment (AID 601;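 active = viability loss from added drug above about 55%, and viability with drug at most 40%, in both replicates, limit read from the data, passing the limit was not always enough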); conditions: CellTiter-Glo, 72 h, at 10 µM; for differential viability (reversal): stronger effect = higher value
# [5] = 384-well plate pilot, post-Golgi transport modulator project, inhibition of yeast transport mutant growth (AID 636; in the data active = inhibition above about 31%); conditions: absorbance 615 nm, about 18 h, stronger effect = higher value
# [6] = growth suppression of yeast trafficking mutant, preliminary HTS, modulators of trafficking downstream of Golgi apparatus project, 1536-format plate, OD 615 nm (AID 637); conditions: yeast transport mutant growth, absorbance 615 nm, 18 h; stronger effect = higher value
# [7] = H69AR cells + 2 uM doxorubicin, measured here: viability with 2 uM doxorubicin, stronger effect = lower value
# [8] = H69AR cells, compound alone cytotoxicity
Compound,viability [1],viability [2],viability [3],differential viability (reversal) ([4]; H69AR cells + 2 uM doxorubicin),"viability [4, 7] [%]","viability [4, 8] [%]",inhibition [5],inhibition [6]
COc1ccc(C(C)NC(=O)c2ccoc2C)cc1OC (configuration not stated),83% (inactive),91.3% (inactive),89.8% (inactive),-4.93% (inactive),94.7,89.8,-6.16% (inactive),1.82% (inactive)
Nc1ccc(S(=O)(=O)Nc2ccccn2)cc1,143% (inactive),102% (inactive),91.3% (inactive),10.3% (inactive),81,91.3,0.78% (inactive),-1.17% (inactive)
COc1ccc(C(=O)Nc2cccnc2)cc1C(=O)Nc1cccnc1,150% (inactive),79.9% (inactive),97.4% (inactive),2.72% (inactive),94.6,97.4,7.53% (inactive),-3% (inactive)
CCCCCC#CCC#CCC#CCC#CCCCC(=O)O,152% (inactive),66.2% (inactive),93.6% (inactive),-0.29% (inactive),93.9,93.6,0.78% (inactive),8.33% (inactive)
CCCCc1nc(NCCN2CCOCC2)c(C#N)c2c1COC(C)(C)C2,76% (inactive),94.1% (inactive),91.6% (inactive),4.02% (inactive),87.5,91.6,5.48% (inactive),6.77% (inactive)
Cn1c(C(=O)OCC(=O)NCC2CCCO2)cc2sccc21 (configuration not stated),85% (inactive),113% (inactive),92.7% (inactive),3.19% (inactive),89.6,92.7,-9.04% (inactive),2.9% (inactive)
CCCc1c(OCCCCc2nn[nH]n2)ccc(C(C)=O)c1O,77% (inactive),67% (inactive),84.4% (inactive),-20.6% (inactive),105,84.4,-1.56% (inactive),3% (inactive)
CCOCCCn1c(=NC(C)=O)c(C(=O)OCC)cc2c(=O)n3ccccc3nc21,82% (inactive),108% (inactive),90.5% (inactive),43.1% (inactive),47.4,90.5,-0.68% (inactive),2% (inactive)
COc1c2occc2c(OC)c2c(=O)cc(C)oc12,87% (inactive),67.9% (inactive),91.2% (inactive),-1.66% (inactive),92.8,91.2,0.13% (inactive),-5.17% (inactive)
COc1ccc(-c2oc3ncn(CCN4CCOCC4)c(=N)c3c2-c2ccc(OC)cc2)cc1,82% (inactive),88.9% (inactive),24% (active),2.45% (inactive),21.5,24,-4.73% (inactive),-2.55% (inactive)
COc1cc(CC(=O)Oc2ccc3c(c2)OCO3)cc(OC)c1OC,98% (inactive),104% (inactive),84.8% (inactive),0.695% (inactive),84.2,84.8,-2.93% (inactive),2.91% (inactive)
COC(=O)c1ccccc1NC(=O)CN1CCC(n2nnc3cc(F)ccc32)CC1,64% (inactive),94.9% (inactive),100% (inactive),10.3% (inactive),89.7,100,-6.16% (inactive),-1.27% (inactive)
S=C(c1ccc(N2CCOCC2)cc1)N1CCCCC1,103% (inactive),105% (inactive),93.5% (inactive),4.23% (inactive),89.2,93.5,-5.48% (inactive),-8.87% (inactive)
Cc1nc2ccccc2nc1OCC(=O)Nc1cc(C(F)(F)F)ccc1N1CCOCC1,72% (inactive),93% (inactive),96.3% (inactive),-4.5% (inactive),101,96.3,-6.44% (inactive),3.64% (inactive)
Cc1cc(NC(=O)Cc2c(F)cccc2Cl)no1,102% (inactive),95.5% (inactive),96% (inactive),6.76% (inactive),89.2,96,-7.26% (inactive),3.64% (inactive)
COc1ccc(CC(=O)Nc2cc(Cl)ccc2O)cc1,110% (inactive),84.5% (inactive),81.1% (inactive),0.69% (inactive),80.4,81.1,-4.53% (inactive),-3.09% (inactive)
Cc1cc(C)n(C(C)n2nc(C)cc2C)n1,107% (inactive),103% (inactive),87.8% (inactive),9.01% (inactive),78.8,87.8,-7.87% (inactive),-0.91% (inactive)
CCCCCC(=O)N(CN1C(=O)CCC1=O)c1ccccc1,93% (inactive),104% (inactive),90.9% (inactive),3.52% (inactive),87.4,90.9,-7.3% (inactive),-0.73% (inactive)
CNC(=O)NCCN1CCCC1=O,110% (inactive),112% (inactive),102% (inactive),14.5% (inactive),87.5,102,-5% (inactive),-3.09% (inactive)
CC1CCc2c(sc3c2C2=NS(=O)(=O)CCN2C=N3)C1 (configuration not stated),88.5% (inactive),107% (inactive),80.6% (inactive),-7.62% (inactive),88.2,80.6,-9.73% (inactive),3.81% (inactive)
CC(=O)NCCCCCCNC(C)=O,125% (inactive),100% (inactive),94.5% (inactive),5.61% (inactive),88.9,94.5,4.94% (inactive),-1.17% (inactive)
CCOC(=O)N1CCC(N(CCCOC)C(=O)Nc2ccc(CC)cc2)CC1,106% (inactive),92.7% (inactive),98.9% (inactive),13% (inactive),86,98.9,-0.26% (inactive),-2.3% (inactive)
CC(C)C(=O)N1CCN(c2nc(-c3ccccc3)c3c(c2C#N)CCCC3)CC1,103% (inactive),74.5% (inactive),89.2% (inactive),11.5% (inactive),77.7,89.2,8.51% (inactive),5.09% (inactive)
COc1cc2c(C#N)c(N3CCOCC3)nc(N)c2c(N)n1,85% (inactive),90% (inactive),75.2% (inactive),8.29% (inactive),67,75.2,-0.13% (inactive),0.82% (inactive)
Cc1cc(C(=O)Nc2c(F)cc(F)cc2Br)no1,99% (inactive),91.9% (inactive),98.2% (inactive),-0.16% (inactive),98.4,98.2,-6.16% (inactive),4.03% (inactive)

Compound,viability [1],viability [2],viability [3],differential viability (reversal) ([4]; H69AR cells + 2 uM doxorubicin),"viability [4, 7] [%]","viability [4, 8] [%]",inhibition [5],inhibition [6]
Cc1ccc(Cn2ccc(NC(=O)c3cc(-c4cccs4)on3)n2)cc1,96% (inactive),48.7% (inactive),82.9% (inactive),0.115% (inactive),82.8,82.9,-2.6% (inactive),-2.46% (inactive)
O=C1c2ccccc2C(=O)N1CCN1CCCCC1,98% (inactive),129% (inactive),103% (inactive),4.01% (inactive),99.4,103,3.38% (inactive),-1.64% (inactive)
COCC(=O)Nc1cc(OC)ccc1OC,83% (inactive),89% (inactive),102% (inactive),5.8% (inactive),96.1,102,-2.86% (inactive),0.66% (inactive)
Cc1nnc(N(C)C(=O)Cc2ccc3c(c2)OCO3)s1,94% (inactive),92.6% (inactive),94.6% (inactive),5.27% (inactive),89.3,94.6,2.47% (inactive),8.71% (inactive)
Cc1cc(C(=O)N2CCCc3ccccc32)no1,98% (inactive),102% (inactive),105% (inactive),14.4% (inactive),90.3,105,-2.27% (inactive),1.27% (inactive)
CCCC1Cc2c(sc3ncnc(N)c23)CO1 (configuration not stated),111% (inactive),94.5% (inactive),90.9% (inactive),-10.3% (inactive),101,90.9,-0.14% (inactive),-0.73% (inactive)
Cc1ccccc1Cc1c(C)nc2c(C(=O)N3CCN(Cc4ccc5c(c4)OCO5)CC3)cnn2c1C,103% (inactive),59.6% (inactive),79% (inactive),6.94% (inactive),72.1,79,-1.04% (inactive),1.48% (inactive)
Cc1nc2ccc(S(=O)(=O)NCC(=O)N(C)Cc3ccco3)cc2s1,109% (inactive),95.6% (inactive),91.6% (inactive),9.31% (inactive),82.3,91.6,-0.91% (inactive),3.93% (inactive)
Cc1nc2sccn2c(=O)c1CCN1CCC(=C(c2ccccc2)c2ccc(F)cc2)CC1,160% (inactive),3.02% (active),81.9% (inactive),-12.5% (inactive),94.5,81.9,-0.13% (inactive),24.5% (inactive)
Cc1c(N=C2SCC(=O)N2c2c(C)n(C)n(-c3ccccc3)c2=O)c(=O)n(-c2ccccc2)n1C,120% (inactive),113% (inactive),94.2% (inactive),3.54% (inactive),90.6,94.2,-1.43% (inactive),-1.31% (inactive)
O=C(NC1CCS(=O)(=O)C1)OC1CCCCC1 (configuration not stated),75% (inactive),111% (inactive),93.4% (inactive),-10.9% (inactive),104,93.4,-0.82% (inactive),1.82% (inactive)
NCc1ccc(S(N)(=O)=O)cc1,124% (inactive),84.8% (inactive),102% (inactive),9.47% (inactive),92.1,102,-1.43% (inactive),6.33% (inactive)
CCC(=O)Nc1cc(Cl)ccc1N1CCN(C(=O)CC)CC1,70% (inactive),92.6% (inactive),88.5% (inactive),3.43% (inactive),85,88.5,-4.66% (inactive),0.73% (inactive)
Cc1cc(NS(=O)(=O)Cc2ccccc2)cc(C)c1OCC(=O)N1CCOCC1,95% (inactive),92.1% (inactive),94.6% (inactive),20.2% (inactive),74.4,94.6,-0.52% (inactive),0% (inactive)
Fc1ccccc1Cn1nnc2c(-n3ccnc3)ncnc21,115% (inactive),99.9% (inactive),92.3% (inactive),15.2% (inactive),77.1,92.3,-3.01% (inactive),-3.71% (inactive)
CC1CNCCN1S(=O)(=O)c1cccc2cnccc12 (configuration not stated),100% (inactive),84.4% (inactive),102% (inactive),5.87% (inactive),96.2,102,1.3% (inactive),-1.83% (inactive)
CCOC(=O)CSc1nnc(-c2ccc(NS(=O)(=O)c3ccc(C)cc3)cc2)o1,87% (inactive),56% (inactive),91.5% (inactive),5.14% (inactive),86.4,91.5,-4.29% (inactive),-5.67% (inactive)
CCCN(CCC)C(=O)C(CCC(=O)O)NC(=O)c1ccccc1 (configuration not stated),108% (inactive),94.9% (inactive),105% (inactive),9.32% (inactive),95.9,105,-5.32% (inactive),2.33% (inactive)
Cn1c(C(=O)OC(C(=O)NC2CCCC2)c2cccnc2)cc2sccc21 (configuration not stated),74% (inactive),110% (inactive),89.1% (inactive),-3.48% (inactive),92.6,89.1,-4.38% (inactive),2.91% (inactive)
O=[N+]([O-])c1cccc2cn[nH]c12,113% (inactive),88.6% (inactive),99.5% (inactive),9.56% (inactive),90,99.5,-0.91% (inactive),1.17% (inactive)
O=C(COC(=O)c1cccc(S(=O)(=O)N2CCc3ccccc32)c1)NC1CCS(=O)(=O)C1 (configuration not stated),90% (inactive),114% (inactive),102% (inactive),0.47% (inactive),101,102,-4.05% (inactive),-7.64% (inactive)
CCOC(=O)C1CCCN(C(=O)c2cc3c(-c4cccc(OC)c4)nn(C)c3s2)C1 (configuration not stated),115% (inactive),56.1% (inactive),13.2% (active),-69% (inactive),82.2,13.2,-8.13% (inactive),1.64% (inactive)
CCOC(=O)N(C)c1ccc(C(O)(C(F)(F)F)C(F)(F)F)cc1,92% (inactive),91.7% (inactive),102% (inactive),5.16% (inactive),97.1,102,1.76% (inactive),-6.55% (inactive)
COc1ccc2c(c1)C1(Nc3ccccc3-c3nc4ccccc4n31)C(=O)N2 (configuration not stated),88% (inactive),57.2% (inactive),82.3% (inactive),-3.61% (inactive),85.9,82.3,-8.49% (inactive),4.19% (inactive)
